Experimental data: ChEMBL document CHEMBL5058577, “EUbOPEN Chemogenomics Library 2 (Multiplex)” (2022)

Tested on: Fibroblast
Assay: Multiplex assay against human fibroblast
Type: toxicity, cell-based
How it was run: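 With compound added, live cells were imaged on a CQ1 microscope at 37°C and 5% CO2; staining with Hoechst33342, BioTracker Green Microtubule Cytoskeleton Dye, MitoTracker Red and Annexin V Alexa Fluor 680 had been done at seeding. The CellPathfinder machine-learning gating scheme split cells into Hoechst high-intensity objects or normal cells, normal cells into healthy, pyknosed or fragmented nuclei, and pyknosed cells into mitotic or apoptotic. The tubulin, mitochondrial-mass and membrane-permeability phenotypes are per cents of healthy-nucleus cells.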

[1] = 12 h, 1 µM, compound concentration 1 uM, replicate 1
[2] = 12 h, 1 µM, compound concentration 1 uM, replicate 2
[3] = 12 h, 10 µM, compound concentration 10 uM, replicate 1
[4] = 12 h, 10 µM, compound concentration 10 uM, replicate 2
[5] = 24 h, 1 µM, compound concentration 1 uM, replicate 1
[6] = 24 h, 1 µM, compound concentration 1 uM, replicate 2
[7] = 24 h, 10 µM, compound concentration 10 uM, replicate 1
[8] = 24 h, 10 µM, compound concentration 10 uM, replicate 2
[9] = 48 h, 1 µM, compound concentration 1 uM, replicate 1
[10] = 48 h, 1 µM, compound concentration 1 uM, replicate 2
[11] = 48 h, 10 µM, compound concentration 10 uM, replicate 1
[12] = 48 h, 10 µM, compound concentration 10 uM, replicate 2

CSc1ccccc1N1CCN(CCCCCC(=O)NC2CCCc3ccccc32)CC1.Cl (stereo not drawn)
Population Apoptotic (%) [1]: 37% | Population Fragmented Nuclei (%) [1]: 26% | Population Healthy Nuclei (%) [1]: 49% | Population Hoechst High Intensity Objects (%) [1]: 6% | Population Membrane Permeable-Phenotype (%) [1]: 1% | Population Mitochondria Different-Phenotype (%) [1]: 15% | Population Mitotic Cells (%) [1]: 62% | Population Normal (%) [1]: 93% | Population Pyknosed Nuclei (%) [1]: 24% | Population Tubulin-Different-Phenotype (%) [1]: 65% | Total Cell Count [1]: 126 | Population Apoptotic (%) [2]: 50% | Population Fragmented Nuclei (%) [2]: 32% | Population Healthy Nuclei (%) [2]: 41% | Population Hoechst High Intensity Objects (%) [2]: 2% | Population Membrane Permeable-Phenotype (%) [2]: 9% | Population Mitochondria Different-Phenotype (%) [2]: 7% | Population Mitotic Cells (%) [2]: 50% | Population Normal (%) [2]: 97% | Population Pyknosed Nuclei (%) [2]: 25% | Population Tubulin-Different-Phenotype (%) [2]: 74% | Total Cell Count [2]: 135 | Population Apoptotic (%) [3]: 58% | Population Fragmented Nuclei (%) [3]: 25% | Population Healthy Nuclei (%) [3]: 57% | Population Hoechst High Intensity Objects (%) [3]: 5% | Population Membrane Permeable-Phenotype (%) [3]: 0% | Population Mitochondria Different-Phenotype (%) [3]: 78% | Population Mitotic Cells (%) [3]: 41% | Population Normal (%) [3]: 94% | Population Pyknosed Nuclei (%) [3]: 17% | Population Tubulin-Different-Phenotype (%) [3]: 95% | Total Cell Count [3]: 220 | Population Apoptotic (%) [4]: 66% | Population Fragmented Nuclei (%) [4]: 34% | Population Healthy Nuclei (%) [4]: 50% | Population Mitochondria Different-Phenotype (%) [4]: 36% | Population Mitotic Cells (%) [4]: 33% | Population Pyknosed Nuclei (%) [4]: 14% | Population Tubulin-Different-Phenotype (%) [4]: 92% | Total Cell Count [4]: 242 | Population Apoptotic (%) [5]: 52% | Population Fragmented Nuclei (%) [5]: 29% | Population Healthy Nuclei (%) [5]: 52% | Population Hoechst High Intensity Objects (%) [5]: 6% | Population Membrane Permeable-Phenotype (%) [5]: 0% | Population Mitochondria Different-Phenotype (%) [5]: 21% | Population Mitotic Cells (%) [5]: 47% | Population Normal (%) [5]: 93% | Population Pyknosed Nuclei (%) [5]: 18% | Population Tubulin-Different-Phenotype (%) [5]: 40% | Total Cell Count [5]: 133 | Population Apoptotic (%) [6]: 37% | Population Fragmented Nuclei (%) [6]: 33% | Population Healthy Nuclei (%) [6]: 43% | Population Hoechst High Intensity Objects (%) [6]: 3% | Population Membrane Permeable-Phenotype (%) [6]: 3% | Population Mitochondria Different-Phenotype (%) [6]: 11% | Population Mitotic Cells (%) [6]: 62% | Population Normal (%) [6]: 96% | Population Pyknosed Nuclei (%) [6]: 23% | Population Tubulin-Different-Phenotype (%) [6]: 64% | Total Cell Count [6]: 130 | Population Apoptotic (%) [7]: 90% | Population Fragmented Nuclei (%) [7]: 22% | Population Healthy Nuclei (%) [7]: 66% | Population Hoechst High Intensity Objects (%) [7]: 7% | Population Membrane Permeable-Phenotype (%) [7]: 0% | Population Mitochondria Different-Phenotype (%) [7]: 81% | Population Mitotic Cells (%) [7]: 9% | Population Normal (%) [7]: 92% | Population Pyknosed Nuclei (%) [7]: 11% | Population Tubulin-Different-Phenotype (%) [7]: 98% | Total Cell Count [7]: 211 | Population Apoptotic (%) [8]: 66% | Population Fragmented Nuclei (%) [8]: 33% | Population Healthy Nuclei (%) [8]: 56% | Population Hoechst High Intensity Objects (%) [8]: 3% | Population Mitochondria Different-Phenotype (%) [8]: 51% | Population Mitotic Cells (%) [8]: 33% | Population Normal (%) [8]: 96% | Population Pyknosed Nuclei (%) [8]: 9% | Population Tubulin-Different-Phenotype (%) [8]: 90% | Total Cell Count [8]: 258 | Population Apoptotic (%) [9]: 61% | Population Fragmented Nuclei (%) [9]: 26% | Population Healthy Nuclei (%) [9]: 56% | Population Hoechst High Intensity Objects (%) [9]: 6% | Population Membrane Permeable-Phenotype (%) [9]: 2% | Population Mitochondria Different-Phenotype (%) [9]: 17% | Population Mitotic Cells (%) [9]: 38% | Population Normal (%) [9]: 93% | Population Pyknosed Nuclei (%) [9]: 17% | Population Tubulin-Different-Phenotype (%) [9]: 69% | Total Cell Count [9]: 132 | Population Apoptotic (%) [10]: 44% | Population Fragmented Nuclei (%) [10]: 33% | Population Healthy Nuclei (%) [10]: 45% | Population Hoechst High Intensity Objects (%) [10]: 1% | Population Membrane Permeable-Phenotype (%) [10]: 0% | Population Mitochondria Different-Phenotype (%) [10]: 12% | Population Mitotic Cells (%) [10]: 56% | Population Normal (%) [10]: 98% | Population Pyknosed Nuclei (%) [10]: 20% | Population Tubulin-Different-Phenotype (%) [10]: 64% | Total Cell Count [10]: 124 | Population Apoptotic (%) [11]: 91% | Population Fragmented Nuclei (%) [11]: 25% | Population Healthy Nuclei (%) [11]: 61% | Population Hoechst High Intensity Objects (%) [11]: 8% | Population Membrane Permeable-Phenotype (%) [11]: 0% | Population Mitochondria Different-Phenotype (%) [11]: 82% | Population Mitotic Cells (%) [11]: 8% | Population Normal (%) [11]: 91% | Population Pyknosed Nuclei (%) [11]: 12% | Population Tubulin-Different-Phenotype (%) [11]: 97% | Total Cell Count [11]: 195 | Population Apoptotic (%) [12]: 68% | Population Fragmented Nuclei (%) [12]: 38% | Population Healthy Nuclei (%) [12]: 53% | Population Hoechst High Intensity Objects (%) [12]: 4% | Population Membrane Permeable-Phenotype (%) [12]: 2% | Population Mitochondria Different-Phenotype (%) [12]: 33% | Population Mitotic Cells (%) [12]: 31% | Population Normal (%) [12]: 95% | Population Pyknosed Nuclei (%) [12]: 8% | Population Tubulin-Different-Phenotype (%) [12]: 83% | Total Cell Count [12]: 281
